An excerpt weighted towards active compounds, which were near 2% of everything screened.
TRAIL sens C8 – sensitizes caspase-8 expressing cells to TRAIL. NB7+C8 cells + TRAIL, ATPlite viability luminescence. 1% of 360,000 active. inhibition (viability loss, TRAIL sensitization), % at 10 µM;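 active means compounds causing at least 50% loss of cell viability in the single-dose screen, relative to plate controls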
HSP90 inh – HSP90 refolding inhibition in rabbit reticulocyte lysate | luciferase refolding luminescence, 3 h | inhibition, % at 5.6 µM | 0.91% of 290,000 active;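 active means inhibition above the screen-wide mean plus 3 SD, computed separately per campaign, cut at about 16% in these data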;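 further: 0% = DMSO wells and 100% = 60 µM geldanamycin wells; inhibitors lower the luminescence because luciferase stays unfolded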
PPC-1+TRAIL kill – kills PPC-1 cancer cells in the presence of TRAIL; PPC-1 cells + TRAIL, ATPLite viability luminescence; cell killing (% activity), % at 4 µM or 5 µM; 0.41% of 220,000 active; AID 1443;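 active means cell killing above 50% in the first pass at 4 µM, then a duplicate retest at 5 µM averaging 50% or more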;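 further: plate controls were cells with TRAIL plus DMSO for no effect and medium-only wells lacking cells for full effect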
FLuc inh counter – inhibits firefly luciferase, flagging false hits in luciferase inhibition screens; P08659; inhibition, % at 10 µM; 1.5% of 200,000 active; AID 1006; ATPLite firefly luciferase biochemical luminescence, 10 min;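 active means inhibition above about 50% when tested at 10 µM, limit read from the data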
Target sequence (P08659 whole entry, looked up): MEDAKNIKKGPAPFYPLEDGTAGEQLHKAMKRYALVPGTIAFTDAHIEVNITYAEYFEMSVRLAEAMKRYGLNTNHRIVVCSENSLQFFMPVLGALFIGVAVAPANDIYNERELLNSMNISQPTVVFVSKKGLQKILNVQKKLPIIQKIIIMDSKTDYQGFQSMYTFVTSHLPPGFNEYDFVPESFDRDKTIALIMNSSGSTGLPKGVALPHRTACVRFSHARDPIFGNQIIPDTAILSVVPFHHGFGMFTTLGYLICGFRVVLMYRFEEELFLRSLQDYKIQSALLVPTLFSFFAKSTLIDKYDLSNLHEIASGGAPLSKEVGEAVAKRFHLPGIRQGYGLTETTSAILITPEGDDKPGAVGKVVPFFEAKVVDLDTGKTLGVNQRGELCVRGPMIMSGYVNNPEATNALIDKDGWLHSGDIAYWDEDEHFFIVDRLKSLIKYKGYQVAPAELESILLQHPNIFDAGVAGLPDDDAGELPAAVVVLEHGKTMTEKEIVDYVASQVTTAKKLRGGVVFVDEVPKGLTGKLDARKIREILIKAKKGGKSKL
FLuc stim CS – firefly luciferase counter-screen for stimulation assays; P08659; ATPlite luciferase biochemical, luminescence, 10 min; 0 = ATP-free wells, 1 = DMSO control; activation factor at 10 µM; 200,000 tested, under 10 active; AID 1027;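 active means luciferase activation factor, scaled between plate controls, of at least 2 with compound at 10 µM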
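Assay system: Luciferase/luciferin detection reagent, cell-free biochemical luciferase assay / Also added: ATP substrate / Schedule: 10 min at ambient temperature / Measured by: luminescence measurement of luciferase light output / Benchmarks: low control with PBS replacing ATP, high control enzyme plus ATP without compound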
* = called active by the depositor; . = no result given.

SMILES	TRAIL sens C8	HSP90 inh	PPC-1+TRAIL kill	FLuc inh counter	FLuc stim CS
Cc1cc(C)c(C)c(S(=O)(=O)N2CCN(CC(=O)c3c(N)n(Cc4ccccc4)c(=O)n(C)c3=O)CC2)c1C	60.9*	1.3	20.4	-0.6	1
O=C(/C=C/c1ccccc1Cl)c1ccc(O)cc1	28.2	0.4	8.6	.	.
COc1ccc2nc(C)cc(N/N=C/c3ccc(F)cc3)c2c1	93.5*	-3.2	.	.	.
O=C(c1ccco1)N1N=C(c2ccco2)CC1c1ccc(Cl)cc1Cl (stereo not drawn)	-1.9	.	.	.	.
COc1ccc(C(=O)Nc2nc3ccccc3[nH]2)cc1OC	6.5	6.5	20.0	29.2	0.7
CC1=CSC2=NC(=O)/C(=C\c3cccn3-c3ccccc3)C(=N)N12	5.3	3.8	32.1	3.7	1
Cc1cccc(NC(=S)N2CCN(c3cc(C)ccc3C)CC2)c1	-7.0	4.7	20.3	-7.2	1.1
Fc1ccc(-c2nnc(-c3ccc(Cl)cc3)o2)cc1	35.7	-1.7	-16.1	24.6	0.8
O=C(c1cnc(Cl)c(Cl)c1)N1CCN(S(=O)(=O)c2ccc3ccccc3c2)CC1	48.1*	.	.	.	.
COc1cccc(/C=N/Nc2nc3ccccc3n3cnnc23)c1O	54.0*	-1.6	34.2	37.3	0.6
CCN(CC)c1ccc(NC(=O)Nc2ccccc2)cc1	59.2*	8.9	.	.	.
CCOC(=O)C1=C(N)n2c(s/c(=C\c3cccnc3)c2=O)=C(C#N)C1c1cccnc1 (stereo not drawn)	16.1	.	.	.	.
O=C(NCC1CCCO1)c1ccc2c3n(nc2c1)-c1ccccc1CO3 (stereo not drawn)	51.0*	.	42.1	.	.
CCN1CCN(Cc2ccc(NC(=O)c3cc(NC(=O)c4cc(-c5ccc(OC)cc5)n[nH]4)cc(OC)c3)cc2C(F)(F)F)CC1	87.6*	.	31.2	.	.
COc1ccccc1C/C(N)=N/OC(=O)c1cccc([N+](=O)[O-])c1	75.7*	-0.5	15.4	-0.8	1
COc1cccc(OCc2nc3ccccc3[nH]2)c1	32.3	-0.7	26.7	51.5*	0.5
CCc1nnc(NC(=O)CCn2cnc3ccccc3c2=O)s1	7.1	1.4	7.9	-2.9	1
O=[N+]([O-])c1ccc2nc(-c3ccc(Cl)cc3)[nH]c2c1	4.0	-2.1	16.9	27.2	0.7
CC(=O)c1ccc2noc(-c3ccc(C)cc3)c2c1	1.8	0.9	3.8	2.5	1
CN(CCO)c1cc(Sc2nc3ccccc3s2)c2nonc2c1[N+](=O)[O-]	60.3*	2.6	9.3	-3.7	1
COc1ccc(C(C(=O)NC2CCCCC2)N(C(=O)CCl)c2ccc(C)cc2)cc1 (stereo not drawn)	95.0*	1.0	71.5*	-6.3	1.1
CC(C)CC(NC(=O)OCc1ccccc1)C(=O)NC(Cc1ccccc1)C(=O)CCl (stereo not drawn)	90.4*	.	.	.	.
COc1c(Cl)cnn(-c2ccc(C)cc2)c1=O	7.7	4.5	19.4	0.8	1
O=C(C1CCCN(S(=O)(=O)c2cc(Cl)ccc2Cl)C1)N1CCOCC1 (stereo not drawn)	-5.0	0.5	.	.	.
O=C(N/N=C/c1ccc[nH]1)c1c[nH]c2ccccc12	78.3*	1.0	.	.	.
SMILES	TRAIL sens C8	HSP90 inh	PPC-1+TRAIL kill	FLuc inh counter	FLuc stim CS
CCc1cc[n+](C2=C([O-])c3ccccc3C(=O)/C2=N\S(=O)(=O)c2cccs2)cc1	40.5	8.2	18.3	-5.7	1.1
CCc1nc2ccc(C(=O)NCc3cccs3)cn2c1N(CC)CCOC	-11.4	.	.	.	.
Cc1ccc(N(CC(=O)NCc2ccco2)C(=O)CCC(=O)Nc2nccs2)cc1	4.3	9.5	-7.9	.	.
O=C(N/N=C/c1ccccc1C(F)(F)F)c1ccc(O)cc1	20.8	0.0	23.7	55.4*	0.4
CS(=O)(=O)N(CC(=O)N/N=C/c1cccc2c1OCCO2)c1ccccc1Br	6.3	-1.1	2.3	-8.5	1.1
C[C@@H]1CN([C@@H](C)CO)S(=O)(=O)c2ccc(C#Cc3cccc(F)c3)cc2O[C@@H]1CN(C)CC1CC1	-9.7	.	.	.	.
CC(C)c1ccc(S(=O)(=O)/N=C2/C=C(Sc3ncn[nH]3)C(=O)c3ccccc32)cc1	8.3	59.6*	39.2	7.4	0.9
CSc1nc(N(C)C)nc(N2CC(=O)N(CCNS(=O)(=O)c3ccc(C)cc3)C2=N)n1	0.2	-0.5	1.0	-0.9	1
Cc1c(C(=O)O)cccc1-n1c(C)cc(/C=N/Nc2ccc([N+](=O)[O-])cn2)c1C	-17.0	-2.3	2.4	.	.
Cc1c(NC(=O)C(C)Sc2nc(N)cc(=O)[nH]2)c(=O)n(-c2ccccc2)n1C (stereo not drawn)	3.7	.	.	.	.
CCN1CCN(c2ncnc3c2cnn3-c2ccc(Cl)cc2)CC1	3.2	.	7.9	.	.
COC(=O)Cc1ccc(NC(=O)c2ccc(C(C)(C)C)cc2)cc1	74.1*	13.0	39.5	60.3*	0.4
COc1ccc(-c2sc3ccccc3c2-c2ccc(OCCN(C)C)cc2)cc1	78.9*	.	.	.	.
CCOC(=O)C(=NCCOC)NNc1cc(Cl)ccc1Cl	-2.6	-5.9	14.1	2.1	1
O=C(O)c1ccc(-n2c(=O)c3ccccc3c3ccccc3c2=O)cc1	-9.3	3.5	12.0	-0.2	1
Nc1cccc2c1C(=O)N(C(=O)c1ccco1)C2=O	1.7	4.5	-7.5	.	.
CC(C)n1c(/C=C/c2ccccc2)nc2ccccc21	51.6*	3.1	32.7	70.5*	0.3
CCC(OC(=O)c1ccc(S(C)(=O)=O)c([N+](=O)[O-])c1)C(=O)NC1C2CC3CC(C2)CC1C3 (stereo not drawn)	74.2*	.	.	.	.
O=[N+]([O-])c1cc(S(=O)(=O)C(F)(F)F)ccc1Sc1nc2ccccc2[nH]1	86.4*	4.3	10.9	-6.7	1.1
Nc1ccc2oc3ccccc3c2c1	0.1	16.2*	-4.3	6.7	0.9
Cc1[nH]n(C(N)=S)c(=O)c1N=Nc1ccc2ccccc2c1	20.6	0.9	33.2	62.6*	0.4
O=C1C(=C2CCc3ccccc32)Cc2ccccc21	51.0*	.	.	.	.
O=C(N/N=C/c1ccc(Br)o1)c1ccc2c(c1)OCCO2	40.0	1.4	23.3	73.6*	0.3
CCCCCCC(=O)Nc1ccc(C(=O)N/N=C/c2cccnc2)cc1	-5.1	2.3	-11.0	-1.8	1
O=C1OC(Nc2cc(Br)cc3cccnc23)c2ccccc21 (stereo not drawn)	-2.0	16.6*	-7.6	-2.5	1
SMILES	TRAIL sens C8	HSP90 inh	PPC-1+TRAIL kill	FLuc inh counter	FLuc stim CS
O=C(COC(=O)c1ccccc1C(=O)c1ccc(Cl)c([N+](=O)[O-])c1)NC1CCCCCC1	94.0*	4.2	15.5	3.2	1
COC(=O)c1ccc2nc(-c3ccc(S(C)(=O)=O)cc3)cn2c1	12.0	0.7	4.2	10.0	0.9
COCCN1C(=O)N[C@@H](c2ccccc2)[C@@H](C(=O)OC)[C@H]1C	-5.7	.	.	.	.
CC(C)NC(=O)CCCN1C(=O)c2ccccc2Sc2ncccc21	-10.9	-1.2	.	.	.
O=C(Nc1ccc2c(c1)OCCO2)c1ccc(Br)s1	74.0*	11.7	60.5*	86.3*	0.1
COc1ccc(C(=O)Nc2ccccc2C(=O)Nc2cc(C)ccn2)cc1	68.0*	0.4	.	.	.
CC1CC(C)CN(CCOc2ccc(Br)cc2)C1 (stereo not drawn)	1.6	3.6	2.2	-2.1	1
O=C(Cc1ccccc1)N/N=C/c1cc(Br)cc(Br)c1O	-1.2	16.2*	.	.	.
N/C(=N\OC(=O)c1ccco1)c1ccc(Br)cc1	2.8	-5.2	0.0	33.5	0.7

From PubChem BioAssay
